This is an account of results in paper PMC8434889 (Bioorganic Chemistry, 2021).

One series can be described thus: Splenocytes cytotoxicity. In kind it is cell-based. The conditions noted are these: female, BALB/c, mouse, murine splenocytes. The method, boiled down:
(§1)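 MTT assay after 48 h culture in triplicate with or without test compound. Cells: 8 × 10^5 BALB/c splenocytes or 1 × 10^5 RAW264.7 cells. MTT reagent (5 mg/mL) added 4 h before end of culture; formazan dissolved in DMSO; absorbance at 570 nm. CC50 from log(inhibitor)–normalized response nonlinear fit.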

Series [1] has as its system Con A-induced T cell proliferation of murine splenocytes. Put plainly: Con A-induced T-cell proliferation. In kind it is cell-based, mouse. The conditions noted are these: 48 h; for IC50: Mus musculus, T-cell, read-out: Con A-induced T-cell proliferation IC50. A digest of the protocol:
(§2)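 Splenocytes from 6–8-week-old female BALB/c mice, with erythrocytes lysed in NH4Cl/Tris buffer (pH 7.2), in RPMI 1640 with 10% FBS and penicillin/streptomycin. Cells at 5 × 10^5 in triplicate for 48 h with or without test compound (DMSO stock diluted in medium). Stimulation: ConA 1 μg/mL for T cells or LPS 10 μg/mL for B cells. [3H]thymidine 0.5 μCi/well pulse for 8 h, filter harvest, scintillation counting. IC50 from log(inhibitor)–normalized response nonlinear fit.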

The test system of series [2] is LPS-induced B cell proliferation of murine splenocytes. Put plainly: LPS-induced B-cell proliferation. The note with it: 48 h; for IC50: Mus musculus, B-cell, read-out: LPS-induced B-cell proliferation IC50. In kind it is cell-based, mouse. A digest of the protocol:
as §2

For the next series, the system named is IFN-γ. Put plainly: Con A-induced cytokine production in splenocytes, IFN-γ. The class given is cell-based. The conditions noted are these: Mus musculus, Splenocyte, 48 h, read-out: IC50 IFN-γ.
For a further series, the system named is IL-17. Kind of series: Con A-induced cytokine production in splenocytes, IL-17. The note with it: Mus musculus, Splenocyte, 48 h, read-out: IC50 IL-17. The class given is cell-based.
The test system of series [3] is IL-6. Put plainly: Con A-induced cytokine production in splenocytes, IL-6. The conditions noted are these: Mus musculus, Splenocyte, 48 h, read-out: IC50 IL-6. The class given is cell-based.
In series [4] the test system is IL-6. Put plainly: LPS-induced cytokine production in splenocytes, IL-6. The conditions noted are these: Mus musculus, Splenocyte, 48 h, read-out: IC50 IL-6. The class given is cell-based.
In series [5] the test system is IL-1β. Put plainly: LPS-induced cytokine production in splenocytes, IL-1β. In kind it is cell-based. The note with it: Mus musculus, Splenocyte, 48 h, read-out: IC50 IL-1β.
The nature of series [6]: Cytotoxicity in RAW264.7 cell. In kind it is cell-based. The conditions noted are these: mouse, RAW264.7 macrophage cells. A digest of the protocol:
as §1

The subject of series [7] is IL-6. Put plainly: LPS-induced cytokine production in RAW264.7 cell, IL-6. In kind it is cell-based. The note with it: Mus musculus, RAW264.7, 48 h, read-out: IL-6 IC50. A digest of the protocol: (§3)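 Murine RAW264.7 macrophages grown in DMEM with 10% FBS, 2 mM L-glutamine and penicillin/streptomycin at 37 °C, 5% CO2. Cells at 1 × 10^5 in triplicate with or without test compound, then LPS 10 μg/mL for 48 h. Supernatant IL-1β, IL-6 and TNF-α by ELISA. IC50 from log(inhibitor)–normalized response nonlinear fit.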

Series [8] concerns IL-1β. Kind of series: LPS-induced cytokine production in RAW264.7 cell, IL-1β. The note with it: Mus musculus, RAW264.7, 48 h, read-out: IL-1β IC50. In kind it is cell-based. The method, boiled down: as §3
For a further series, the system named is TNF-α. Kind of series: LPS-induced cytokine production in RAW264.7 cell, TNF-α. The class given is cell-based. The note with it: Mus musculus, RAW264.7, 48 h, read-out: TNF-α IC50. A digest of the protocol: as §3
A short description of the next series: in vitro. The note with it: human.
For series [9], the target named is SARS-Cov2 spike glycoprotein (Severe acute respiratory syndrome coronavirus 2, UniProt P0DTC2). Put plainly: cell-based. In kind it is cell-based, SARS-CoV-2.
For another series, the system named is Huh7 cell. The note with it: read-out: Huh7 cell CC50; MTT, 2 days.

Turning to `CCN(CC)CCCC(C)Nc1ccnc2cc(Cl)ccc12` (centres unmarked) [Compound 1, chloroquine, reference compound], the CC50 at 48 h in “Splenocytes cytotoxicity” turned out to be 25.5 ± 2.47 µM; in [6], 21.9 ± 3.59 µM. The IC50 amounted to 15.27 ± 0.13 µM in [1]; 14.6 ± 0.56 µM in [2]; 0.65 ± 0.31 µM with IFN-γ; 0.65 ± 0.28 µM in the series on IL-17; 7.2 ± 1.49 µM with IL-6 [3]; 0.81 ± 0.78 µM in the series with IL-6 [4]. For the same compound, the IC50 in the series on IL-1β [5] was determined as 0.48 ± 0.34 µM; in the series with IL-6 [7], 14.6 ± 1.27 µM; in the series on IL-1β [8] it was 2.72 ± 0.75 µM; in the series on TNF-α it was 35 ± 18.7 µM. In the series “in vitro”, this compound displayed a CC50 of 26.4 µM.
On to `CCN(CCO)CCCC(C)Nc1ccnc2cc(Cl)ccc12` (centres unmarked) [Compound 2, hydroxychloroquine, reference compound], for which the “2019nCoV-S-HIV EC50” value in [9] is “ineffective”. The half-maximal effective concentration (EC50) (as a rule, the concentration that produces a half-maximal response) in series [9] is greater than 80 µM. For the same compound, the CC50 at 48 h came to 26.8 ± 2.81 µM in “Splenocytes cytotoxicity” and 25.3 ± 4.38 µM in series [6]. Also, the IC50 in series [1] turned out to be 18.2 ± 1.45 µM; in [2] it was 14.2 ± 0.21 µM; with IFN-γ it was 0.44 ± 0.01 µM; with IL-17, 0.62 ± 0.23 µM; in the series with IL-6 [3], 5.78 ± 2.39 µM; with IL-6 [4], 0.86 ± 0.57 µM. Also, the IC50 was 1.49 ± 0.32 µM in the series with IL-1β [5], 16.5 ± 0.55 µM in the series on IL-6 [7], 3.51 ± 0.15 µM in the series with IL-1β [8] and 10 ± 2.97 µM with TNF-α. The compound also yielded a CC50 in the series “in vitro” greater than 80 µM.
In turn, `CCN(CCCC(C)Nc1ccnc2cc(Cl)ccc12)CCNC1CNC1` (centres unmarked) [Compound 5, N^1-(2-(Azetidin-3-ylamino)ethyl)-N^4-(7-chloroquinolin-4-yl)-N^1-ethylpentane-1,4-diamine] displayed an EC50 in [9] greater than 80 µM. In the series “Splenocytes cytotoxicity”, this compound gave a CC50 at 48 h greater than 250 µM. Further, the IC50 in series [1] and in series [2] was greater than 250 µM in each case. Besides, the “Con A-induced T-cell proliferation IC50” value in series [1] (murine splenocytes, Con A 1 μg/mL) is recorded as “lost activity completely”. The “LPS-induced B-cell proliferation IC50” value in [2] (murine splenocytes, LPS 10 μg/mL) is recorded as “lost activity completely”. Further, the CC50 in “in vitro” is greater than 80 µM.
Turning to `CCN(CCCC(C)Nc1ccnc2cc(Cl)ccc12)CCNC12CC(N)(C1)C2` (centres unmarked) [Compound 6, N^1-(2-((4-((7-Chloroquinolin-4-yl)amino)pentyl)(ethyl)amino)ethyl)bicyclo[1.1.1]pentane-1,3-diamine], in series [9], the EC50 was 40.5 µM. The compound further had a CC50 at 48 h in “Splenocytes cytotoxicity” of 32.4 ± 6.22 µM. The IC50 in [1] came out at 16.7 ± 0.34 µM; in series [2], 15.2 ± 0.46 µM. This compound also yielded a CC50 in the series “in vitro” of 24.9 µM.
In the same order, the values of `CCN(CCCC(C)Nc1ccnc2cc(Cl)ccc12)CCNC(=O)C(F)(F)C1CCNCC1` (centres unmarked) [Compound 8, N-(2-((4-((7-Chloroquinolin-4-yl)amino)pentyl)(ethyl)amino)ethyl)-2,2-difluoro-2-(piperidin-4-yl)acetamide] are 31.6 µM, 71.6 ± 3.47 µM, 45.4 ± 1.43 µM, 28.3 ± 6.13 µM and 27.3 µM.
In turn, `CCN(CCCC(C)Nc1ccnc2cc(Cl)ccc12)CCNC(=O)C(F)(F)C1CCN(CC(O)C(F)(F)F)CC1` (centres unmarked) [Compound 9, N-(2-((4-((7-Chloroquinolin-4-yl)amino)pentyl)(ethyl)amino)ethyl)-2,2-difluoro-2-(1-(3,3,3-trifluoro-2-hydroxypropyl)piperidin-4-yl)acetamide] had an EC50 in series [9] of 32.8 µM. In addition, the CC50 at 48 h amounted to 5.71 ± 1.04 µM in the series “Splenocytes cytotoxicity” and 48.64 ± 0.18 µM in [6]. In addition, the IC50 came out at 2.85 ± 0.49 µM in series [1]; 1.07 ± 0.23 µM in series [2]; 1.23 ± 0.23 µM in the series with IFN-γ; 1.04 ± 0.2 µM in the series on IL-17; 0.16 ± 0.08 µM with IL-6 [3]; 0.01 ± 0.01 µM with IL-6 [4]. Further, the IC50 was found to be 0.21 ± 0.08 µM in the series with IL-1β [5], 1.61 ± 0.25 µM in the series with IL-6 [7], 0.72 ± 0.17 µM in the series on IL-1β [8] and 15.9 ± 0.45 µM in the series on TNF-α. In the series on Huh7 cell, the CC50 is 16.7 µM.
For `CCN(CCCC(C)Nc1ccnc2cc(Cl)ccc12)CCNC(=O)C(F)(F)C1CCN(CCOCCOC)CC1` (centres unmarked) [Compound 10, N-(2-((4-((7-Chloroquinolin-4-yl)amino)pentyl)(ethyl)amino)ethyl)-2,2-difluoro-2-(1-(2-(2-methoxyethoxy)ethyl)piperidin-4-yl)acetamide], a half-maximal effect in series [9] (EC50) was put at 5.53 µM. The CC50 at 48 h in “Splenocytes cytotoxicity” came to 8.1 ± 0.77 µM; in series [6] it was 125 ± 45.7 µM. For the same compound, the IC50 in series [1] is 4.27 ± 0.33 µM; in series [2] it was 1.42 ± 0.15 µM; in the series with IFN-γ it was 0.61 ± 0.34 µM; in the series on IL-17, 0.25 ± 0.03 µM; in the series with IL-6 [3] it was 2.7 ± 1.16 µM; in the series with IL-6 [4] it was 1.48 ± 0.81 µM. The IC50 turned out to be 0.003 ± 0.002 µM in the series with IL-1β [5], 2.52 ± 0.36 µM in the series on IL-6 [7], 1.81 ± 0.83 µM in the series on IL-1β [8] and 24.4 ± 6.05 µM in the series with TNF-α. In addition, in the series on Huh7 cell, the CC50 is 5.75 µM.
On to `CCN(CCCC(C)Nc1ccnc2cc(Cl)ccc12)CCNC(=O)C(F)(F)C1CCN(C(=O)C2OC(OC)C3OC(C)(C)OC23)CC1` (centres unmarked) [Compound 11, N-(2-((4-((7-Chloroquinolin-4-yl)amino)pentyl)(ethyl)amino)ethyl)-2,2-difluoro-2-(1-(6-methoxy-2,2-dimethyltetrahydrofuro[3,4-d][1,3]dioxole-4-carbonyl)piperidin-4-yl)acetamide], for which it took 25.2 µM to reach a half-maximal effect in series [9] (EC50). Besides, the CC50 at 48 h in the series “Splenocytes cytotoxicity” was 11.24 ± 0.08 µM; in series [6], 47.71 ± 0.15 µM. The IC50 was 2.49 ± 0.11 µM in [1]; 2.99 ± 0.73 µM in series [2]; 0.35 ± 0.18 µM with IFN-γ; 0.17 ± 0.06 µM in the series on IL-17; 0.45 ± 0.18 µM in the series on IL-6 [3]; 0.17 ± 0.11 µM with IL-6 [4]. In addition, the IC50 in the series with IL-1β [5] was 0.04 ± 0.03 µM; with IL-6 [7] it was 1.87 ± 0.44 µM; with IL-1β [8] it was 1.19 ± 0.41 µM; in the series with TNF-α it was 4.41 ± 1.66 µM. Moreover, the CC50 in the series with Huh7 cell amounted to 16.9 µM.
Take `CCN(CCCC(C)Nc1ccnc2cc(Cl)ccc12)CCNC(=O)CCOCCOCCOCCOCCOCC(=O)Nc1ccc2c(c1)OC(F)(F)O2` (centres unmarked) [Compound 15, N^18-(2-((4-((7-Chloroquinolin-4-yl)amino)pentyl)(ethyl)amino)ethyl)-N1-(2,2-difluorobenzo[d][1,3]dioxol-5-yl)-3,6,9,12,15-pentaoxaoctadecanediamide]: the “2019nCoV-S-HIV EC50” value in [9] is “marginal potency”. Moreover, the response in [9] was half-maximal at 20.4 µM (EC50). Further, the CC50 at 48 h in “Splenocytes cytotoxicity” came to 6.07 ± 0.4 µM. The IC50 in [1] stood at 1.32 ± 0.06 µM; in [2] it was 1.44 ± 0.56 µM; in the series with IFN-γ, 1.67 ± 0.44 µM; in the series with IL-17 it was 1.76 ± 0.72 µM; in the series with IL-6 [3], 0.47 ± 0.16 µM; in the series with IL-6 [4], 1.51 ± 0.53 µM. Also, the IC50 in the series on IL-1β [5] was found to be 3.34 ± 0.62 µM; in the series on IL-6 [7], 9.63 ± 3.75 µM; with IL-1β [8], 3.84 ± 1.25 µM; with TNF-α, 10.7 ± 3.99 µM. The CC50 in the series “in vitro” is 21.7 µM.
